Format in all cases: functional, cell-based
Test [1] concerns the target T1, Parathyroid hormone/parathyroid hormone-related peptide receptor (Homo sapiens) (UniProt Q03431).
T1 sequence (whole entry): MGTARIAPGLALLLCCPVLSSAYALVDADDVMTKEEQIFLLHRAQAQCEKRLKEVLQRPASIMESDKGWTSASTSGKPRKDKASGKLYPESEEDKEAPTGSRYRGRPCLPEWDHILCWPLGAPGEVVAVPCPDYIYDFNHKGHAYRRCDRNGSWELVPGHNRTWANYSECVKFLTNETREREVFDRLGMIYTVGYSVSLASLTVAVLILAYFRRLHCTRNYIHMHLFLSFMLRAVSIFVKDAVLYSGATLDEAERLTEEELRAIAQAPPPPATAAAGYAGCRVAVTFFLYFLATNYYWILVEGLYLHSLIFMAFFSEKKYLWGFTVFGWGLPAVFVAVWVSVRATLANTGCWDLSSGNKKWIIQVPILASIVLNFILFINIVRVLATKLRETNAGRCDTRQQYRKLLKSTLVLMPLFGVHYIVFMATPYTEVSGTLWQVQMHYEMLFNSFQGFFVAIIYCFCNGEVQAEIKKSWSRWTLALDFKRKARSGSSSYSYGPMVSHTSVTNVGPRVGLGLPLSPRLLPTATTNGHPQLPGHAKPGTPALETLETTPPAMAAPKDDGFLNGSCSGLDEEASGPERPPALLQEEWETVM
Nature of the test: Agonist activity at extracellular domain truncate human PTH1 receptor expressed in GD5 cells assessed as induction of cAMP after 12 to 20 mins by luciferase reporter gene assay. An outline of the steps:
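HEK293-derived lines stably expressing Glosensor cAMP reporter plus full-length human PTHR1 (GP2.3) or ECD-truncated PTHR1 (GD5). Confluent monolayers preincubated at room temperature in CO2-independent medium with 0.5 mM D-luciferin until baseline stable (30 min), then varied agonist concentrations added. Maximal luminescence (12−20 min) used for sigmoidal variable-slope fits.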

The target in test [2] is T1, Parathyroid hormone/parathyroid hormone-related peptide receptor (Homo sapiens). Nature of the test: Agonist activity at human PTH1 receptor expressed in human GP2.3 cells assessed as induction of cAMP after 12 to 20 mins by luciferase reporter gene assay relative to PTH(1 to 34 residues)-NH2. In general terms: In a reporter assay the amount or activity of a reporter protein is the signal.

Test [3] addresses T2, Parathyroid hormone/parathyroid hormone-related peptide receptor (Homo sapiens, UniProt Q03431).
T2 sequence (Q03431 whole entry): T1 sequence (whole entry)
Nature of the test: Agonist activity at human PTH1 receptor expressed in human GP2.3 cells assessed as induction of cAMP after 12 to 20 mins by luciferase reporter gene assay. As to conditions: read-out: EC50.

pEC50: −log10 of the molar value. Active and inactive are the calls of the source. The rule behind the calls is not given here. Numbered stars: 1 amine (or outer) side, 2 acyl side, 3 side chain; on linkers, the order of the positions; unused ones are H or OH. Square brackets hold non-standard residues; d marks the D form. Peptide text beside a SMILES is read from it. * marks the point of attachment. β3hW = N[C@H](CC(=O)O)Cc1c[nH]c2ccccc12; ACPC(1S,2S) = N[C@H]1CCC[C@@H]1C(=O)*; X1 = O=C([C@H]1CCC[C@@H]1N[*:1])[*:2]; β3hE = N[C@@H](CCC(=O)O)CC(=O)O; β3hF = N[C@H](CC(=O)O)Cc1ccccc1; β3hK = NCCCC[C@H](N)CC(=O)O; β3hM = CSCC[C@H](N)CC(=O)O; β3hD = NC(CC(=O)O)CC(=O)O

In the case of `CC[C@H](C)[C@H](NC(=O)[C@H](CCC(=O)O)NC(=O)[C@H](CO)NC(=O)[C@@H](NC(=O)[C@@H](N)CO)C(C)C)C(=O)N[C@@H](CCC(N)=O)C(=O)N[C@@H](CC(C)C)C(=O)N[C@@H](CCSC)CC(=O)N[C@@H](Cc1cnc[nH]1)C(=O)N[C@@H](CC(N)=O)C(=O)N[C@@H](CC(C)C)C(=O)NCC(=O)N[C@@H](CCCCN)C(=O)N[C@@H](Cc1cnc[nH]1)C(=O)N[C@@H](CC(C)C)C(=O)N[C@@H](CC(N)=O)C(=O)N[C@@H](CO)C(=O)N[C@@H](CCSC)C(=O)N[C@@H](CCC(=O)O)C(=O)N[C@@H](CCCNC(=N)N)C(=O)N[C@H](C(=O)N[C@@H](CCC(=O)O)C(=O)N[C@@H](Cc1c[nH]c2ccccc12)C(=O)N[C@@H](CC(C)C)C(=O)N[C@@H](CCCNC(=N)N)C(=O)N[C@@H](CCCCN)C(=O)N[C@@H](CCCCN)C(=O)N[C@@H](CC(C)C)C(=O)N[C@@H](CCC(N)=O)C(=O)N[C@@H](CC(=O)O)C(=O)N[C@H](C(=O)N[C@@H](Cc1cnc[nH]1)C(=O)N[C@@H](CC(N)=O)C(=O)N[C@@H](Cc1ccccc1)C(N)=O)C(C)C)C(C)C`, the result in test [1] was Active. In addition, in test [2], the fold change (FC) stood at 205.

For `CC[C@H](C)[C@H](NC(=O)[C@H](CCC(=O)O)NC(=O)[C@H](CO)NC(=O)[C@@H](NC(=O)[C@@H](N)CO)C(C)C)C(=O)N[C@@H](CCC(N)=O)C(=O)N[C@H](CC(=O)N[C@@H](CCSC)C(=O)N[C@@H](Cc1cnc[nH]1)C(=O)N[C@@H](CC(N)=O)C(=O)N[C@@H](CC(C)C)C(=O)NCC(=O)N[C@@H](CCCCN)C(=O)N[C@@H](Cc1cnc[nH]1)C(=O)N[C@@H](CC(C)C)C(=O)N[C@@H](CC(N)=O)C(=O)N[C@@H](CO)C(=O)N[C@@H](CCSC)C(=O)N[C@@H](CCC(=O)O)C(=O)N[C@@H](CCCNC(=N)N)C(=O)N[C@H](C(=O)N[C@@H](CCC(=O)O)C(=O)N[C@@H](Cc1c[nH]c2ccccc12)C(=O)N[C@@H](CC(C)C)C(=O)N[C@@H](CCCNC(=N)N)C(=O)N[C@@H](CCCCN)C(=O)N[C@@H](CCCCN)C(=O)N[C@@H](CC(C)C)C(=O)N[C@@H](CCC(N)=O)C(=O)N[C@@H](CC(=O)O)C(=O)N[C@H](C(=O)N[C@@H](Cc1cnc[nH]1)C(=O)N[C@@H](CC(N)=O)C(=O)N[C@@H](Cc1ccccc1)C(N)=O)C(C)C)C(C)C)CC(C)C`, in test [1], the outcome was Active. In test [2], the fold change (FC) worked out at 12.

On to `CC[C@H](C)[C@H](NC(=O)[C@H](CCC(=O)O)NC(=O)[C@H](CO)NC(=O)C[C@@H](NC(=O)[C@@H](N)CO)C(C)C)C(=O)N[C@@H](CCC(N)=O)C(=O)N[C@@H](CC(C)C)C(=O)N[C@@H](CCSC)C(=O)N[C@@H](Cc1cnc[nH]1)C(=O)N[C@@H](CC(N)=O)C(=O)N[C@@H](CC(C)C)C(=O)NCC(=O)N[C@@H](CCCCN)C(=O)N[C@@H](Cc1cnc[nH]1)C(=O)N[C@@H](CC(C)C)C(=O)N[C@@H](CC(N)=O)C(=O)N[C@@H](CO)C(=O)N[C@@H](CCSC)C(=O)N[C@@H](CCC(=O)O)C(=O)N[C@@H](CCCNC(=N)N)C(=O)N[C@H](C(=O)N[C@@H](CCC(=O)O)C(=O)N[C@@H](Cc1c[nH]c2ccccc12)C(=O)N[C@@H](CC(C)C)C(=O)N[C@@H](CCCNC(=N)N)C(=O)N[C@@H](CCCCN)C(=O)N[C@@H](CCCCN)C(=O)N[C@@H](CC(C)C)C(=O)N[C@@H](CCC(N)=O)C(=O)N[C@@H](CC(=O)O)C(=O)N[C@H](C(=O)N[C@@H](Cc1cnc[nH]1)C(=O)N[C@@H](CC(N)=O)C(=O)N[C@@H](Cc1ccccc1)C(N)=O)C(C)C)C(C)C`, for which the result in test [1] was Active. In addition, in test [2], the fold change (FC) is 3.2.

As to `CC[C@H](C)[C@@H](CC(=O)N[C@@H](CCC(N)=O)C(=O)N[C@@H](CC(C)C)C(=O)N[C@@H](CCSC)C(=O)N[C@@H](Cc1cnc[nH]1)C(=O)N[C@@H](CC(N)=O)C(=O)N[C@@H](CC(C)C)C(=O)NCC(=O)N[C@@H](CCCCN)C(=O)N[C@@H](Cc1cnc[nH]1)C(=O)N[C@@H](CC(C)C)C(=O)N[C@@H](CC(N)=O)C(=O)N[C@@H](CO)C(=O)N[C@@H](CCSC)C(=O)N[C@@H](CCC(=O)O)C(=O)N[C@@H](CCCNC(=N)N)C(=O)N[C@H](C(=O)N[C@@H](CCC(=O)O)C(=O)N[C@@H](Cc1c[nH]c2ccccc12)C(=O)N[C@@H](CC(C)C)C(=O)N[C@@H](CCCNC(=N)N)C(=O)N[C@@H](CCCCN)C(=O)N[C@@H](CCCCN)C(=O)N[C@@H](CC(C)C)C(=O)N[C@@H](CCC(N)=O)C(=O)N[C@@H](CC(=O)O)C(=O)N[C@H](C(=O)N[C@@H](Cc1cnc[nH]1)C(=O)N[C@@H](CC(N)=O)C(=O)N[C@@H](Cc1ccccc1)C(N)=O)C(C)C)C(C)C)NC(=O)[C@H](CCC(=O)O)NC(=O)[C@H](CO)NC(=O)[C@@H](NC(=O)[C@@H](N)CO)C(C)C`, the outcome in test [1] was Active. Further, the fold change (FC) in test [2] was found to be 28.

Regarding `CC[C@H](C)[C@H](NC(=O)[C@H](CCC(=O)O)NC(=O)[C@H](CO)NC(=O)[C@@H](NC(=O)[C@@H](N)CO)C(C)C)C(=O)N[C@@H](CCC(N)=O)CC(=O)N[C@@H](CC(C)C)C(=O)N[C@@H](CCSC)C(=O)N[C@@H](Cc1cnc[nH]1)C(=O)N[C@@H](CC(N)=O)C(=O)N[C@@H](CC(C)C)C(=O)NCC(=O)N[C@@H](CCCCN)C(=O)N[C@@H](Cc1cnc[nH]1)C(=O)N[C@@H](CC(C)C)C(=O)N[C@@H](CC(N)=O)C(=O)N[C@@H](CO)C(=O)N[C@@H](CCSC)C(=O)N[C@@H](CCC(=O)O)C(=O)N[C@@H](CCCNC(=N)N)C(=O)N[C@H](C(=O)N[C@@H](CCC(=O)O)C(=O)N[C@@H](Cc1c[nH]c2ccccc12)C(=O)N[C@@H](CC(C)C)C(=O)N[C@@H](CCCNC(=N)N)C(=O)N[C@@H](CCCCN)C(=O)N[C@@H](CCCCN)C(=O)N[C@@H](CC(C)C)C(=O)N[C@@H](CCC(N)=O)C(=O)N[C@@H](CC(=O)O)C(=O)N[C@H](C(=O)N[C@@H](Cc1cnc[nH]1)C(=O)N[C@@H](CC(N)=O)C(=O)N[C@@H](Cc1ccccc1)C(N)=O)C(C)C)C(C)C`, in test [1], the result was Active. For the same compound, the fold change (FC) in test [2] came out at 160.

As for `CC[C@H](C)[C@H](NC(=O)[C@H](CCC(=O)O)NC(=O)C[C@H](CO)NC(=O)[C@@H](NC(=O)[C@@H](N)CO)C(C)C)C(=O)N[C@@H](CCC(N)=O)C(=O)N[C@@H](CC(C)C)C(=O)N[C@@H](CCSC)C(=O)N[C@@H](Cc1cnc[nH]1)C(=O)N[C@@H](CC(N)=O)C(=O)N[C@@H](CC(C)C)C(=O)NCC(=O)N[C@@H](CCCCN)C(=O)N[C@@H](Cc1cnc[nH]1)C(=O)N[C@@H](CC(C)C)C(=O)N[C@@H](CC(N)=O)C(=O)N[C@@H](CO)C(=O)N[C@@H](CCSC)C(=O)N[C@@H](CCC(=O)O)C(=O)N[C@@H](CCCNC(=N)N)C(=O)N[C@H](C(=O)N[C@@H](CCC(=O)O)C(=O)N[C@@H](Cc1c[nH]c2ccccc12)C(=O)N[C@@H](CC(C)C)C(=O)N[C@@H](CCCNC(=N)N)C(=O)N[C@@H](CCCCN)C(=O)N[C@@H](CCCCN)C(=O)N[C@@H](CC(C)C)C(=O)N[C@@H](CCC(N)=O)C(=O)N[C@@H](CC(=O)O)C(=O)N[C@H](C(=O)N[C@@H](Cc1cnc[nH]1)C(=O)N[C@@H](CC(N)=O)C(=O)N[C@@H](Cc1ccccc1)C(N)=O)C(C)C)C(C)C`, the outcome in test [1] was Active. Besides, in test [2], the fold change (FC) was determined as 55.

Take `CC[C@H](C)[C@H](NC(=O)[C@H](CCC(=O)O)NC(=O)[C@H](CO)NC(=O)[C@@H](NC(=O)[C@H]1CCC[C@@H]1N)C(C)C)C(=O)N[C@@H](CCC(N)=O)C(=O)N[C@H]1CCC[C@@H]1C(=O)N[C@@H](CCSC)C(=O)N[C@@H](Cc1cnc[nH]1)C(=O)N[C@@H](CC(N)=O)C(=O)N[C@@H](CC(C)C)C(=O)NCC(=O)N[C@@H](CCCCN)C(=O)N[C@H](CC(=O)N[C@@H](CC(C)C)C(=O)N[C@@H](CC(N)=O)C(=O)N[C@@H](CO)C(=O)N[C@@H](CCSC)CC(=O)N[C@@H](CCC(=O)O)C(=O)N[C@@H](CCCNC(=N)N)C(=O)N[C@H](C(=O)N[C@@H](CCC(=O)O)CC(=O)N[C@@H](Cc1c[nH]c2ccccc12)C(=O)N[C@@H](CC(C)C)C(=O)N[C@@H](CCCNC(=N)N)C(=O)N[C@@H](CCCCN)CC(=O)N[C@@H](CCCCN)C(=O)N[C@@H](CC(C)C)C(=O)N[C@@H](CCC(N)=O)C(=O)N[C@@H](CC(=O)O)CC(=O)N[C@H](C(=O)N[C@@H](Cc1cnc[nH]1)C(=O)N[C@@H](CC(N)=O)C(=O)N[C@H](CC(N)=O)Cc1ccccc1)C(C)C)C(C)C)Cc1c[nH]c2ccccc12` ({ACPC(1S,2S)}-VSEIQ[X1]MHNLGK[β3hW]LNS[β3hM]ERV[β3hE]WLR[β3hK]KLQ[β3hD]VHN[β3hF]-NH2): in test [3], the pEC50 (usually the EC50 on a negative log10 scale, so that one unit is a factor of ten) was 8.74. For the same compound, the fold change (FC) in test [2] was 22.6.
